SKN-1 inh – C. elegans SKN-1 inhibition. actives 0.49% (n = 360,000). C. elegans VP596 Pgst-4::GFP/RFP ratio, acrylamide-induced, 24 h. inhibition, % at 21.8 µM;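 active = interference check ratio from 0.5 to 1.5 plus GFP to RFP signal ratio inhibition reaching or exceeding a fixed threshold, cut at about 30% in these data, passing the limit was not always enough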
MsrA inhibitor – bovine MsrA inhibition | AID 651718 | actives 0.75% (n = 360,000) | inhibition, % at 15.5 µM | purified bovine MsrA, absorbance read-out; in the data active = inhibition above about 4.5%;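 note: 0% = vehicle wells with enzyme and 100% = reference inhibitor wells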
MT1-MMP act inh – inhibitors of human MT1-MMP activation | P50281 | HT1080 RFP-PRO-GFP cells, GFP/RFP ratio fluorescence, overnight; percent of plate control window, DMSO zero | GFP/RFP ratio change, % at 20 µM | actives 0.061% (n = 360,000);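 active = GFP/RFP ratio change of at least 30% with cell ATP level not reduced by more than half and red fluorescence within 50% of control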
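system = RFP-PRO-GFP reporter HT1080 cells | dosing = 20 µM single dose, 1% DMSO | timing = overnight cell settling, then overnight compound exposure, 37 °C, 5% CO2 | read-out basis = GFP/RFP fluorescence ratio | controls = DMSO and RFP-L50D-GFP cell wells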
bovine MsrA act – activates bovine MsrA enzyme | purified bovine MsrA, absorbance read-out | activation, % at 10.6 µM | actives 0.3% (n = 360,000); in the data active = activation above about 7.5%;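 note: 0% = vehicle and 100% = reference activator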
MIN6 prolif-1 – MIN6 beta-cell proliferation induction; MIN6 cells proliferation, ATPlite luminescence, 48 h; cells starved in 0.2% serum; 100% = growth in 10% serum; proliferation, % at 10 µM; actives 0.29% (n = 330,000); AID 2380;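 active = compounds whose signal lies at least 3.5 SD above the mean of all wells on their plate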;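 note: 0% = DMSO-treated cells in low-serum medium and 100% = 10% serum control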
DAGLB inh – blocks human DAGLB lipase activity; HEK293T DAGLB membrane lysate, EnzChek fluorogenic substrate; inhibition, % at 5.17 µM; actives 0.059% (n = 340,000); AID 504411; in the data active = inhibition above about 34%;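 note: 0% = enzyme with vehicle and 100% = wells lacking enzyme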
Target sequence (Q8NCG7 whole entry, looked up): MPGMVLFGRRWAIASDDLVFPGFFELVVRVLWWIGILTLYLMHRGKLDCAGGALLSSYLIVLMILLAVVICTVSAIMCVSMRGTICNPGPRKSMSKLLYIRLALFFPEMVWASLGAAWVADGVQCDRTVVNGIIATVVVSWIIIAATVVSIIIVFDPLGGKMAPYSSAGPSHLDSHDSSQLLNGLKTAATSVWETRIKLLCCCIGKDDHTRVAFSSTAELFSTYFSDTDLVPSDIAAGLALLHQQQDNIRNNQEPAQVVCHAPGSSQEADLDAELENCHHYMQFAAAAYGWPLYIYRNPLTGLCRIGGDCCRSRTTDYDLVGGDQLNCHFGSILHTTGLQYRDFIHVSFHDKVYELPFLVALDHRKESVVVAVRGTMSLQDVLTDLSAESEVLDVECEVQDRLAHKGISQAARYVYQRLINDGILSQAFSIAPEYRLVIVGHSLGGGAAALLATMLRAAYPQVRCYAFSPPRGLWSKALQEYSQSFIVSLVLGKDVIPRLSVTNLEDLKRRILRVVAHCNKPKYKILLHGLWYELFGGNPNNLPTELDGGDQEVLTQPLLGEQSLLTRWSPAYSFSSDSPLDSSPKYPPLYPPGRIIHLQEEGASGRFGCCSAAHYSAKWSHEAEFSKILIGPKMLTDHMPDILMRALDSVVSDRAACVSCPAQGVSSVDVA
MIN6 prolif-2 – confirmation of inducers of beta-cell replication in MIN6 cells; MIN6 beta-cell proliferation, ATPlite luminescence, 48 h; cells kept in 0.2% serum; scaled between 0.2% and 10% serum; 920 tested, under 10 active; shares compounds with MIN6 prolif-1; proliferation increase, % at 50 µM;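 active = proliferation increase above 40% at any of the four tested concentrations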
* = called active by the depositor; . = not tested or not shown. Hits are enriched below; roughly 1.8% of the tested compounds scored in any of these assays.

SMILES	SKN-1 inh	MsrA inhibitor	MT1-MMP act inh	bovine MsrA act	MIN6 prolif-1	DAGLB inh	MIN6 prolif-2
O=C(N/N=C/c1cccs1)/C(=C/c1ccccc1)NC(=O)c1ccccc1	7	2	-2	-6	-2	1	.
Nc1ccc(-c2nnnn2-c2ccc(N)cc2)cc1	-5	-1	1	-2	5.3*	2	-3
Cc1cccc(NC(=S)N(CCc2nc3cc(C)c(C)cc3[nH]2)Cc2cccnc2)c1	4	0	-1	-1	4.8*	-4	-1
COc1cccc(-c2nc3ccccc3c(=O)o2)c1	-1	1	4	-4	-3	2	.
CCC(C)Sc1nc2c(cnn2-c2ccc(C)cc2)c(=O)[nH]1 (stereo not drawn)	9	-2	2	-2	9.6*	2	8
C=CCNC(=O)c1ccccc1NC(=O)COc1ccccc1	11	-1	-2	-6	8.4*	0	1
CCOC(=O)/C(C(=Nc1ccccc1)Nc1ccccc1)=C(\C)O	-3	1	-3	-3	7.0*	-4	-5
COc1ccc(Nc2nc(C)nc3c2oc2ccccc23)c(OC)c1	11	1	1	-1	0	0	.
O=[N+]([O-])c1ccc(N2CCN(S(=O)(=O)c3ccccc3[N+](=O)[O-])CC2)cc1NCc1cccnc1	2	2	-3	-3	0	1	.
CC(=O)c1cccc(NC(=O)Nc2cccnc2)c1	8	2	-12	-7	7.9*	-5	5
CCOC(=O)C1(CC)NC(c2cccc(F)c2)C2C(=O)N(CC)C(=O)C21 (stereo not drawn)	-2	1	5	0	7.2*	1	4
COC(=O)[C@]12C[C@H](CC(=O)NCC3CCCCC3)C(=O)N(Cc3ccccc3)C1=C[C@H](C(C)(C)C)O[C@@H]2C	.	1	.	.	.	.	.
CC(C)OC(=O)CSc1nnnn1-c1ccc2c(c1)OCCO2	45*	0	2	-1	0	-2	.
NC(=O)N=Nc1c(O)[nH]c2ccc([N+](=O)[O-])cc12	14	3	3	-5	0	3	.
S=C(NCCN1CCOCC1)N/N=C/c1cccs1	3	4	0	-5	10*	-1	-6
COc1ccc(OC(=O)COc2cc(C)ccc2C)cc1	-13	0	0	-4	6.1*	-6	-1
C/C(=N/NC(=O)c1ccc(Br)s1)c1ccncc1	-1	0	-10	-5	15*	-3	3
COc1cccc(/C=C/c2ccc3cccc(O)c3n2)c1	17	0	3	0	-5	-6	.
CCCCn1c(N)c(N(CCC(C)C)C(=O)C2CCN(C(=O)c3ccccc3C)CC2)c(=O)[nH]c1=O	0	0	1	-12	-1	-2	.
CCn1c(C)nc2cc(C(=O)N/N=C/c3ccccc3)ccc21	-4	1	12	-4	-1	-1	.
Cc1cccc(C)c1OCc1cc(C(=O)NCc2cn(C)nc2C)no1	-4	-1	2	-3	-1	-1	.
Cc1cc(N2CCN(C(=O)OC(C)(C)C)C[C@H]2C)ccc1Br	.	1	.	.	.	.	.
CCOC(=O)C1=C(COC(=O)/C=C/c2ccccc2)NC(=O)NC1C (stereo not drawn)	5	-1	0	2	12*	-3	5
O=C(N/N=C/c1ccncc1)c1ccc(NS(=O)(=O)c2cccs2)cc1	-5	3	3	0	-3	-1	.
CCOC(=O)c1[nH]c2ccc(OC)cc2c1NC(=O)/C=C/c1ccc2c(c1)OCO2	11	-1	3	-4	0	-1	.
CC1(C)CN2C(=O)c3ccccc3C2(C)S1 (stereo not drawn)	7	-1	1	-4	8.0*	0	0
Cc1cc(=O)n(Cc2ccccc2)c2ccccc12	2	-1	2	-2	9.2*	-1	3
COc1ccccc1CNC(=O)CSc1ccc(-c2cccs2)nn1	1	1	-1	-4	7.8*	-1	-2
